# Source: the M2OR odorant receptor database
# Key:
# Conditions in all cases: stereoisomer not certain
# [1] = molecular target: T1, UniProt Q8VGC6
# T1 sequence (whole entry): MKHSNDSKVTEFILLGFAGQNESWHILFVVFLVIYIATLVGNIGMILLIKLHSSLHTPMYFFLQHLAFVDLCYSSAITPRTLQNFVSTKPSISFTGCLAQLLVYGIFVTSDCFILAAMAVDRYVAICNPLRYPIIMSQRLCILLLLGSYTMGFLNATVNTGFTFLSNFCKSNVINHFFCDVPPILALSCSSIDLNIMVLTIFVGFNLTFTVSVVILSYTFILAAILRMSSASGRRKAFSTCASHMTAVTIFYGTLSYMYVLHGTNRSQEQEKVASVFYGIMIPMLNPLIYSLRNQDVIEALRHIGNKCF
# In short: (§1)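 Each entry records the cell line, G-protein, co-transfected protein and tags used. Methods varied with the source, often transient luciferase assays in mammalian cell lines. A receptor–molecule pair is called responsive (active) if the original authors judged its signal statistically different from baseline and non-responsive (inactive) otherwise.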
# [2] = molecular target: T2, UniProt Q8VG49
# T2 sequence (whole entry): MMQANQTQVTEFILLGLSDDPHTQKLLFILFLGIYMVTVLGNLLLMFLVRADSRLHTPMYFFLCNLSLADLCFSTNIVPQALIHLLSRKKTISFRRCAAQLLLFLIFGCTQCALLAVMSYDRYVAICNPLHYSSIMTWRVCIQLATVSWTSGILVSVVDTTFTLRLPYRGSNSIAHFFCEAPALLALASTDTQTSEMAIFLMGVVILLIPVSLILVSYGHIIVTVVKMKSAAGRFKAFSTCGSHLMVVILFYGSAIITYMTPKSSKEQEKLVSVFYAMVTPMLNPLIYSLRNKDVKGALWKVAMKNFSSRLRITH
# In short: as §1
# [3] = molecular target: T3, UniProt Q8VG77
# T3 sequence (whole entry): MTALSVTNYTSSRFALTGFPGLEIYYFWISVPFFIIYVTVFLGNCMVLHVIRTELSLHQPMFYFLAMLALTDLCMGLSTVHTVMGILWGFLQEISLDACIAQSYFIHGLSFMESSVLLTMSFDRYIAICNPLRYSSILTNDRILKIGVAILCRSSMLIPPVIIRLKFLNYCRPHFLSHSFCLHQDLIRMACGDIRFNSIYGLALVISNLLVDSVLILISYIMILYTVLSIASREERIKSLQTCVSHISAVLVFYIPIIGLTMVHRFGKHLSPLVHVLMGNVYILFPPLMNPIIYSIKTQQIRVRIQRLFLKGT
# In short: as §1
# [4] = molecular target: T4, UniProt Q8VG96
# T4 sequence (whole entry): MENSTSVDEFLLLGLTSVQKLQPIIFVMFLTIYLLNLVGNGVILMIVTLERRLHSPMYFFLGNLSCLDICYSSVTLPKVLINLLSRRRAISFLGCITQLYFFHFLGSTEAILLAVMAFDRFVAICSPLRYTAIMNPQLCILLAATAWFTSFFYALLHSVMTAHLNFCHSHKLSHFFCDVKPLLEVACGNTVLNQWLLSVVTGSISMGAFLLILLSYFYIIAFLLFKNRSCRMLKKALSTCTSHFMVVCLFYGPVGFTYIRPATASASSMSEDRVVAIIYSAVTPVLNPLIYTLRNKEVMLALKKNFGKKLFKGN
# In short: as §1
# [5] = molecular target: T5, UniProt Q8VGD7
# T5 sequence (whole entry): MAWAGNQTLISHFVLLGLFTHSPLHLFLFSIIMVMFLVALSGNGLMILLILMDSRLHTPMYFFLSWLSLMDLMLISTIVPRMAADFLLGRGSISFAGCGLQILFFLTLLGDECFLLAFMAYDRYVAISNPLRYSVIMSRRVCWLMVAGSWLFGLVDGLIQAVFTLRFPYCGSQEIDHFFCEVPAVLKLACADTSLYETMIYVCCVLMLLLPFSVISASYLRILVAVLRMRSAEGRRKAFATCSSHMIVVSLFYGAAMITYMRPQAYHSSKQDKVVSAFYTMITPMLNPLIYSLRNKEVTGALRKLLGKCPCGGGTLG
# In short: as §1
# [6] = molecular target: T6, UniProt Q8VGH1
# T6 sequence (whole entry): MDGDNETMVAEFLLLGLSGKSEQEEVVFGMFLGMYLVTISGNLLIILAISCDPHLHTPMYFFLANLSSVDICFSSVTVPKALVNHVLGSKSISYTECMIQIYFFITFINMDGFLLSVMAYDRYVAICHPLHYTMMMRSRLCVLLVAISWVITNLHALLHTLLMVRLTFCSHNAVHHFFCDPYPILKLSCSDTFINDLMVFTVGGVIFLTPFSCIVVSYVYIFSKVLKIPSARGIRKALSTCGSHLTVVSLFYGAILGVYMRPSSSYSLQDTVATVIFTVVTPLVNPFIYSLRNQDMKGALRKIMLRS
# In short: as §1
# [7] = molecular target: T7, UniProt Q8VGJ1
# T7 sequence (whole entry): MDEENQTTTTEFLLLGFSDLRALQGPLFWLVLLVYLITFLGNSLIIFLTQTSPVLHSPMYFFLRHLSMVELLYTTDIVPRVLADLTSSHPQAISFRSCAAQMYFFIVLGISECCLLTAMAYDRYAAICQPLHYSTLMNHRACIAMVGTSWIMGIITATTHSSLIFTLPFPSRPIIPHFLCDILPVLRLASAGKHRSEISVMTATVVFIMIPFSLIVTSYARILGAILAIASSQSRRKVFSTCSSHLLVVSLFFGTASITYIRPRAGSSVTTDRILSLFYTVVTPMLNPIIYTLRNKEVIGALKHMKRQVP
# In short: as §1
# [8] = molecular target: T8, UniProt Q8VGJ5
# T8 sequence (whole entry): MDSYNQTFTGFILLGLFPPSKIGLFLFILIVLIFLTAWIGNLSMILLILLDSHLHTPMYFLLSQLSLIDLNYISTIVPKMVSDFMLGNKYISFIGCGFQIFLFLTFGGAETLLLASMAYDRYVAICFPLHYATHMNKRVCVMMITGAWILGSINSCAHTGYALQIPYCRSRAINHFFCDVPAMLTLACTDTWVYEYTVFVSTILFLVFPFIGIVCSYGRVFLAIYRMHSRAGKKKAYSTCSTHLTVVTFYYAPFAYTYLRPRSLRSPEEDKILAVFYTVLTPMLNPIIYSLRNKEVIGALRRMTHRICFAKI
# In short: as §1
# [9] = molecular target: T9, UniProt Q8VGL0
# T9 sequence (whole entry): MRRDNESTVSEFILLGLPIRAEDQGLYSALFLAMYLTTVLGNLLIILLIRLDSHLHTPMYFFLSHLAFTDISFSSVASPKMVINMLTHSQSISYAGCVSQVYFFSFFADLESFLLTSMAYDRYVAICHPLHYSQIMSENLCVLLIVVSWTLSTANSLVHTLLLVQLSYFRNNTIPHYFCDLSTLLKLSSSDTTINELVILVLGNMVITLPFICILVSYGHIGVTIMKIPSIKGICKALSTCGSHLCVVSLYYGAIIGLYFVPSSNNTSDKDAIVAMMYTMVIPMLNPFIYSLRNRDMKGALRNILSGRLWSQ
# In short: as §1
# [10] = molecular target: T10, UniProt Q8VGL7
# T10 sequence (whole entry): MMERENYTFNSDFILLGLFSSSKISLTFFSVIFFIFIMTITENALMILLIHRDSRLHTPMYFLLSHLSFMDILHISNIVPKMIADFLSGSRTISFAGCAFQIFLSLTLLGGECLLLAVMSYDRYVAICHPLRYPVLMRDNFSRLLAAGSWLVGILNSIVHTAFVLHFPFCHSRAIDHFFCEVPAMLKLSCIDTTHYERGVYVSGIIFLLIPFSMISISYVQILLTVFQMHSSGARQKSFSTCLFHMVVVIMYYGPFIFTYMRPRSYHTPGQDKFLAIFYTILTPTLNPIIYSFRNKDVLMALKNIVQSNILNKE
# In short: as §1
# [11] = molecular target: T11, UniProt Q8VG27
# T11 sequence (whole entry): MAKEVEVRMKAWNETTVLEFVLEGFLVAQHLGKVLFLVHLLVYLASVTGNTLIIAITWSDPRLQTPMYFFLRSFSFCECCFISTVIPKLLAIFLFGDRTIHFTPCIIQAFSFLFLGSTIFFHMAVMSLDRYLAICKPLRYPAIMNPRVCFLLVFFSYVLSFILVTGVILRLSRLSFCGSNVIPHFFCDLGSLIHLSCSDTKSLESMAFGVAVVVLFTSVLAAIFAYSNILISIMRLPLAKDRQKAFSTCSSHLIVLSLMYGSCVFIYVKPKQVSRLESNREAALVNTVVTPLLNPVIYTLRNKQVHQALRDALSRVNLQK
# In short: as §1
# [12] = molecular target: T12, UniProt Q8VG53
# T12 sequence (whole entry): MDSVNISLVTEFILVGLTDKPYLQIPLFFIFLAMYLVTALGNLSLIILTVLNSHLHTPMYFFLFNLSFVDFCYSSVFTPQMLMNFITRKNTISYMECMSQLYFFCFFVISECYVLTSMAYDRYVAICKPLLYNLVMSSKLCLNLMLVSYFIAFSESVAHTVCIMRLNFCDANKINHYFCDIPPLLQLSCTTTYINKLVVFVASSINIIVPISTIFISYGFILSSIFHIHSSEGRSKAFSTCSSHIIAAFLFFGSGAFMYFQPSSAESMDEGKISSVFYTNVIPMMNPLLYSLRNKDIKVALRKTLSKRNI
# In short: as §1
# [13] = molecular target: T13, UniProt Q8VG64
# T13 sequence (whole entry): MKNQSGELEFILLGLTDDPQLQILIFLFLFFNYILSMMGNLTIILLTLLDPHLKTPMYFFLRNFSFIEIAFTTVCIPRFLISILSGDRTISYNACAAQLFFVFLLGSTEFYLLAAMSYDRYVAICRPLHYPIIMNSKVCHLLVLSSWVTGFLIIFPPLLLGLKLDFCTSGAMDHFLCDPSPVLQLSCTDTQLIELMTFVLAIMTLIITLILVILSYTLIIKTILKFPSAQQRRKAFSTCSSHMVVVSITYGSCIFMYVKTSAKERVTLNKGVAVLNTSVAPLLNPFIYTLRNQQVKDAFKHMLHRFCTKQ
# In short: as §1
# [14] = molecular target: T14, UniProt Q8VGB9
# T14 sequence (whole entry): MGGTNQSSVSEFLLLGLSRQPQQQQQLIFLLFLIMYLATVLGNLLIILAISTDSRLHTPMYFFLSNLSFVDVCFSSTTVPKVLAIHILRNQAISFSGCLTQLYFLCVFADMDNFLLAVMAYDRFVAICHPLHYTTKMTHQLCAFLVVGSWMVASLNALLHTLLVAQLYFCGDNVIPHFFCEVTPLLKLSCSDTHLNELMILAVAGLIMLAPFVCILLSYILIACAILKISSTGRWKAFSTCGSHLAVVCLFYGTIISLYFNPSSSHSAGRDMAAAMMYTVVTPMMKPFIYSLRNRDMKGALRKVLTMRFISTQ
# In short: as §1
# [15] = molecular target: T15, UniProt Q8VGJ3
# T15 sequence (whole entry): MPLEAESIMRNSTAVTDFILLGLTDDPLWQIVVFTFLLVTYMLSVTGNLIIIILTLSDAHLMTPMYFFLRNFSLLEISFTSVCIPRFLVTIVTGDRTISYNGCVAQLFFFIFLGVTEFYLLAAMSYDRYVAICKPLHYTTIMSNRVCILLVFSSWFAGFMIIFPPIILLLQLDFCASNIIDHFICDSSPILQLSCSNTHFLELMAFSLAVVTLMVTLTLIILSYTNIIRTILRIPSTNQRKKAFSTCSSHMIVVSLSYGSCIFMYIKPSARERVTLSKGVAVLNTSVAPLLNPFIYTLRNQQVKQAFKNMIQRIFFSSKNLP
# In short: as §1
# [16] = molecular target: UniProt Q8VGE3
# UniProt Q8VGE3, sequence (Q8VGE3 as listed by the source): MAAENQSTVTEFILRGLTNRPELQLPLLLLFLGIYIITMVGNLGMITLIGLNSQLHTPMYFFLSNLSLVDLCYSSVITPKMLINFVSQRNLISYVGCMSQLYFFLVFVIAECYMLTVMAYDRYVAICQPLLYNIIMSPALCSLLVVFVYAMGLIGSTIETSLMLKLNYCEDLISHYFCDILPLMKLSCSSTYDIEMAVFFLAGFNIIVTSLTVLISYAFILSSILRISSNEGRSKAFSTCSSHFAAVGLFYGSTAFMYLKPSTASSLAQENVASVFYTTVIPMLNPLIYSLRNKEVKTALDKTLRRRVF
# In short: as §1
# [17] = molecular target: UniProt Q8VGK6
# UniProt Q8VGK6, sequence (Q8VGK6 as listed by the source): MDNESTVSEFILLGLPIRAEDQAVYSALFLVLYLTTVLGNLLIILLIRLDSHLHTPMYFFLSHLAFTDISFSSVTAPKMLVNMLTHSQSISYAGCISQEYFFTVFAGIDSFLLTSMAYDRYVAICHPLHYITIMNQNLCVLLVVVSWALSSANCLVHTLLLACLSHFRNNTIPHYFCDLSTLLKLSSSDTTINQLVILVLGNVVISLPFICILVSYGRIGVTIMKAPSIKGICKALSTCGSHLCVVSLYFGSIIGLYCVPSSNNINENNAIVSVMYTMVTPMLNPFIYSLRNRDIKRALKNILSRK
# In short: as §1
# [18] = molecular target: UniProt Q8VG28
# UniProt Q8VG28, sequence (Q8VG28 as listed by the source): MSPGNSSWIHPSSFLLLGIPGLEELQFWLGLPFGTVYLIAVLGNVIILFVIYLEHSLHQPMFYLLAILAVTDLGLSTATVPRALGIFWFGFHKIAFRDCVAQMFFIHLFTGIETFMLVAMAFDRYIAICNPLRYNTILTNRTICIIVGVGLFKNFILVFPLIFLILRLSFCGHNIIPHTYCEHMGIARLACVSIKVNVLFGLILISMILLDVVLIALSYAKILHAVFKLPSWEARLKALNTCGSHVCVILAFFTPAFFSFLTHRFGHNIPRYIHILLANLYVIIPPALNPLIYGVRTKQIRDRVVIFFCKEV
# In short: as §1
smiles,measurement,setting,value
CC(C)CN,odorant receptor agonist call,[1],inactive
CCC=O,odorant receptor agonist call,[1],inactive
CCCCOC(=O)C(C)OC(=O)CCC (stereo unspecified),odorant receptor agonist call,[2],inactive
same,odorant receptor agonist call,[3],inactive
same,odorant receptor agonist call,[4],inactive
same,odorant receptor agonist call,[1],inactive
same,odorant receptor agonist call,[5],inactive
same,odorant receptor agonist call,[6],inactive
same,odorant receptor agonist call,[7],inactive
same,odorant receptor agonist call,[8],inactive
same,odorant receptor agonist call,[9],inactive
same,odorant receptor agonist call,[10],inactive
CC(O)c1ccccc1 (stereo unspecified),odorant receptor agonist call,[1],inactive
Cc1ccccc1OC(=O)C(C)C,odorant receptor agonist call,[11],inactive
same,odorant receptor agonist call,[12],inactive
same,odorant receptor agonist call,[13],inactive
same,odorant receptor agonist call,[14],inactive
same,odorant receptor agonist call,[1],inactive
same,odorant receptor agonist call,[15],inactive
same,odorant receptor agonist call,[9],inactive
CCCC(=O)OCC,odorant receptor agonist call,[1],inactive
CCCCCC(C)(C)O,odorant receptor agonist call,[1],inactive
CC(C)=CCCC(C)CC=O (stereo unspecified),odorant receptor agonist call,[1],inactive
CCCOC(=O)CCC,odorant receptor agonist call,[1],inactive
O=c1ccc2ccccc2o1,odorant receptor agonist call,[2],inactive
same,odorant receptor agonist call,[3],inactive
same,odorant receptor agonist call,[4],active
same,odorant receptor agonist call,[1],inactive
same,odorant receptor agonist call,[5],inactive
same,odorant receptor agonist call,[16],active
same,odorant receptor agonist call,[6],active
same,odorant receptor agonist call,[7],inactive
same,odorant receptor agonist call,[8],inactive
same,odorant receptor agonist call,[17],active
same,odorant receptor agonist call,[9],inactive
same,odorant receptor agonist call,[10],inactive
COC(OC)c1ccccc1,odorant receptor agonist call,[11],inactive
same,odorant receptor agonist call,[12],inactive
same,odorant receptor agonist call,[13],inactive
same,odorant receptor agonist call,[14],inactive
same,odorant receptor agonist call,[1],inactive
same,odorant receptor agonist call,[15],inactive
same,odorant receptor agonist call,[9],inactive
Cc1nccnc1C,odorant receptor agonist call,[1],inactive
OCCCCCCCCCO,odorant receptor agonist call,[11],inactive
same,odorant receptor agonist call,[12],inactive
same,odorant receptor agonist call,[13],active
same,odorant receptor agonist call,[14],inactive
same,odorant receptor agonist call,[1],inactive
same,odorant receptor agonist call,[15],inactive
same,odorant receptor agonist call,[9],inactive
CCCCCCCC(=O)[O-].[H+],odorant receptor agonist call,[18],active
same,odorant receptor agonist call,[2],inactive
same,odorant receptor agonist call,[3],inactive
same,odorant receptor agonist call,[4],inactive
same,odorant receptor agonist call,[1],inactive
same,odorant receptor agonist call,[5],inactive
same,odorant receptor agonist call,[6],inactive
same,odorant receptor agonist call,[7],inactive
same,odorant receptor agonist call,[8],inactive
same,odorant receptor agonist call,[9],inactive
same,odorant receptor agonist call,[10],inactive
CC1=CCC2CC1C2(C)C (stereo unspecified),odorant receptor agonist call,[1],inactive
CC(C)C12CCC(C)(CC1)O2,odorant receptor agonist call,[1],inactive
C1CCOCC1,odorant receptor agonist call,[11],inactive
same,odorant receptor agonist call,[12],inactive
same,odorant receptor agonist call,[13],inactive
same,odorant receptor agonist call,[14],inactive
same,odorant receptor agonist call,[1],inactive
same,odorant receptor agonist call,[15],inactive
same,odorant receptor agonist call,[9],inactive
